Test results published in ChEMBL document CHEMBL1127424, “7-azetidinylquinolones as antibacterial agents. 2. Synthesis and biological activity of 7-(2,3-disubstituted-1-azetidinyl)-4-oxoquinoline- and -1,8-naphthyridine-3-carboxylic acids. Properties and structure-activity relationships of quinolones with an azetidine moiety” (J Med Chem, 1994).
≈ marks a conversion by molar mass, not a printed value.

How the values were obtained:
[1] = HPLC capacity factor (k'); assay type: ADME
How it was run: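 Ion-pair reversed-phase HPLC on ODS-2 (10 μm) at 45 °C. Mobile phase: 10 mM sodium heptanesulfonate plus 50 mM KH2PO4 (pH 3.5)–methanol 45:55, 1 mL/min. Samples at 100 μg/mL in DMF, injected in duplicate, UV 280 nm. k' = (tR − t0)/t0.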

[2] = Measured ionization constant (pKa); assay type: physicochemical; settings: read-out: pKa1
How it was run: (§1)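 Spectrophotometric titration at 20 ± 1 °C, 0.1 M ionic strength, pH varied with H2SO4 or NaOH made up in the compound stock. Absorbance followed at compound-specific wavelengths chosen from 200–400 nm scans. pKa1 and pKa2 taken as the inflection points of the two-step absorbance vs pH curve.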

[3] = Solubility (buffer pH 7.4); assay type: physicochemical; settings: read-out: S
How it was run: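 Excess solid shaken in 0.05 M phosphate buffer pH 7.4 for 24 h at 25 °C. Suspension filtered through 0.22 μm, discarding the first portion. Filtrate diluted in 0.1 N HCl or 0.1 N NaOH and read by UV at the compound's absorbance maximum.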

[4] = Dissociation constant (pKa); assay type: physicochemical; settings: read-out: pKa2; how it was run: as §1
[5] = system: Staphylococcus epidermidis; assay: In vitro minimum inhibitory concentration for Staphylococcus epidermidis ATCC 155-1; assay type: functional
How it was run: (§2)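 Serial 2-fold agar dilution in Mueller Hinton medium, run alongside a reference quinolone. Inoculum adjusted to 10⁸ cfu/mL; compound range 0.007–16 μg/mL.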

Mus musculus [6] = assay: Evaluation of efficacy on systemic infections Escherichia coli HM-42, after oral administration in mice; assay type: functional
How it was run: (§3)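 Single oral dose given immediately after infection, one of four doses per group, chosen from in vitro activity. Survival scored after one week. ED50 (total mg/kg protecting 50%) interpolated from survival rates.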

Bacillus subtilis = assay: In vitro minimum inhibitory concentration for Bacillus subtilis ATCC 6633; assay type: functional; how it was run: as §2
Bacillus cereus = assay: In vitro minimum inhibitory concentration for Bacillus cereus ATCC 11778; assay type: functional; how it was run: as §2
Staphylococcus aureus = assay: In vitro minimum inhibitory concentration for Staphylococcus aureus ATCC 25178; assay type: functional; how it was run: as §2
Proteus vulgaris = assay: In vitro minimum inhibitory concentration for Proteus vulgaris ATCC 8427; assay type: functional; how it was run: as §2
Enterococcus faecalis [7] = assay: microbe, parasite or virus in culture; settings: ATCC 10541
Mus musculus [8] = assay: Evaluation of efficacy on systemic infections Staphylococcus aureus HS-93, after oral administration in mice; assay type: functional; how it was run: as §3
Morganella morganii = assay: In vitro minimum inhibitory concentration for Morganella morganii ATCC 8019; assay type: functional; how it was run: as §2
[9] = AUC (0-4 hr) ug/ml/h; assay type: ADME, cell-free; parameters: time < 4 hr; concentration or dose not given beside the values; settings: plasma
How it was run: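 Mice dosed once orally at 50 mg/kg; blood taken from groups of six mice at 0.5, 1, 2 and 4 h. Serum drug assayed by disk agar diffusion bioassay (Bacillus subtilis ATCC 6633 on Seed Agar, 37 °C, 18 h), giving total activity.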

Pseudomonas aeruginosa = assay: In vitro minimum inhibitory concentration for Pseudomonas aeruginosa ATCC 10145; assay type: functional; how it was run: as §2
Mus musculus [10] = assay: Evaluation of efficacy on systemic infections Pseudomonas aeruginosa HS-116, after oral administration in mice; assay type: functional; how it was run: as §3
Enterobacter cloacae = assay: In vitro minimum inhibitory concentration for Enterobacter cloacae ATCC 23355; assay type: functional
Enterococcus faecalis [11] = assay: In vitro minimum inhibitory concentration for Streptococcus faecalis ATCC 10541; assay type: functional; how it was run: as §2
Escherichia coli [12] = assay: In vitro minimum inhibitory concentration to inhibit Escherichia coli ATCC 10799; assay type: functional
How it was run: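 Serial 2-fold agar dilution on Mueller Hinton medium, run alongside 1b as comparator. Inoculum adjusted to 10⁸ cfu/mL; compound range 0.007 to 16 μg/mL. Incubated 37 °C for 18 h. MIC taken as the lowest concentration preventing visible growth.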

Klebsiella pneumoniae = assay: In vitro minimum inhibitory concentration to inhibit Klebsiella pneumoniae ATCC 10031; assay type: functional; how it was run: as §2
Escherichia coli [13] = assay: In vitro minimum inhibitory concentration for Escherichia coli ATCC 10799; assay type: functional; how it was run: as §2

Compound | Log k' [1] | pKa [2] | solubility [3] | pKa [4] | MIC [5] | ED50 (Mus musculus [6]) | MIC (Bacillus subtilis) | MIC (Bacillus cereus) | MIC (Staphylococcus aureus) | MIC (Proteus vulgaris) | ED50 (Mus musculus [8]) | MIC (Morganella morganii) | MIC (Pseudomonas aeruginosa) | ED50 (Mus musculus [10]) | also measured
CC1(N)CN(c2c(F)cc3c(=O)c(C(=O)O)cn(C4CC4)c3c2Cl)C1 | 0.1061 | 6.08 | 1.7 µg/mL (≈ 4.65 µM) | 8.45 | – | – | – | – | – | – | – | – | – | – | –
CNC1CN(c2c(F)cc3c(=O)c(C(=O)O)cn(C4CC4)c3c2F)C1 | 0.039 | 6.18 | 1.7 µg/mL (≈ 4.87 µM) | 8.44 | – | – | – | – | – | – | – | – | – | – | –
CCNC1CN(c2c(F)cc3c(=O)c(C(=O)O)cn(C4CC4)c3c2F)C1 | 0.0996 | 6.2 | – | 8.57 | – | – | – | – | – | – | – | – | – | – | –
O=C(O)c1cn(C2CC2)c2cc(N3CCNCC3)c(F)cc2c1=O [CIPROFLOXACIN] | – | – | – | – | 0.5 µg/mL (≈ 1.51 µM) | 3 mg/kg | 0.06 µg/mL (≈ 0.181 µM) | 0.25 µg/mL (≈ 0.754 µM) | 0.25 µg/mL (≈ 0.754 µM) | 0.06 µg/mL (≈ 0.181 µM) | 45.1 mg/kg | 0.06 µg/mL (≈ 0.181 µM) | 0.12 µg/mL (≈ 0.362 µM) | 70.3 mg/kg | MIC (Enterococcus faecalis [7]): 0.5 µg/mL (≈ 1.51 µM); AUC [9]: 2300 ng·h/mL
CCn1cc(C(=O)O)c(=O)c2cc(F)c(N3C[C@@H](N)[C@@H]3C)c(F)c21 | 0.0145 | – | – | – | 0.12 µg/mL (≈ 0.356 µM) | 4 mg/kg | 0.06 µg/mL (≈ 0.178 µM) | 0.25 µg/mL (≈ 0.741 µM) | 0.25 µg/mL (≈ 0.741 µM) | 0.25 µg/mL (≈ 0.741 µM) | 5.1 mg/kg | 0.06 µg/mL (≈ 0.178 µM) | 1 µg/mL (≈ 2.96 µM) | 56.3 mg/kg | MIC (Enterobacter cloacae): 0.06 µg/mL (≈ 0.178 µM); MIC (Enterococcus faecalis [11]): 1 µg/mL (≈ 2.96 µM); MIC (Escherichia coli [12]): 0.12 µg/mL (≈ 0.356 µM); MIC (Klebsiella pneumoniae): 0.015 µg/mL (≈ 0.0445 µM)
CNC1(C)CN(c2cc3c(cc2F)c(=O)c(C(=O)O)cn3C2CC2)C1 | 0.0875 | 6.47 | 0.7 µg/mL (≈ 2.03 µM) | 8.65 | – | – | – | – | – | – | – | – | – | – | –
CNC1(C)CN(c2c(F)cc3c(=O)c(C(=O)O)cn(C4CC4)c3c2F)C1 | 0.1055 | 6.26 | 0.5 µg/mL (≈ 1.38 µM) | 8.58 | – | – | – | – | – | – | – | – | – | – | –
C[C@@H]1[C@@H](N(C)C)CN1c1c(F)cc2c(=O)c(C(=O)O)cn(C3CC3)c2c1F | 0.769 | 6.08 | 97.1 µg/mL (≈ 257 µM) | 8.2 | 0.06 µg/mL (≈ 0.159 µM) | 3.1 mg/kg | 0.015 µg/mL (≈ 0.0397 µM) | 1 µg/mL (≈ 2.65 µM) | 0.12 µg/mL (≈ 0.318 µM) | 0.25 µg/mL (≈ 0.662 µM) | 17.9 mg/kg | 0.25 µg/mL (≈ 0.662 µM) | 2 µg/mL (≈ 5.3 µM) | 164 mg/kg | MIC (Enterobacter cloacae): 0.12 µg/mL (≈ 0.318 µM); MIC (Escherichia coli [13]): 0.25 µg/mL (≈ 0.662 µM); MIC (Enterococcus faecalis [11]): 1 µg/mL (≈ 2.65 µM); MIC (Klebsiella pneumoniae): 0.06 µg/mL (≈ 0.159 µM); AUC [9]: 23200 ng·h/mL
CN(C)C1CN(c2cc3c(cc2F)c(=O)c(C(=O)O)cn3C2CC2)C1 | 0.482 | 6.44 | – | 7.81 | – | – | – | – | – | – | – | – | – | – | –
CN(C)C1(C)CN(c2c(F)cc3c(=O)c(C(=O)O)cn(C4CC4)c3c2F)C1 | 0.604 | 6.05 | 23.6 µg/mL (≈ 62.5 µM) | 8.12 | – | – | – | – | – | – | – | – | – | – | –
C[C@H]1[C@H](N)CN1c1c(F)cc2c(=O)c(C(=O)O)cn(C3CC3)c2c1F | 0.0755 | 6.13 | 23.2 µg/mL (≈ 66.4 µM) | 8.35 | 0.06 µg/mL (≈ 0.172 µM) | 2 mg/kg | 0.03 µg/mL (≈ 0.0859 µM) | 0.06 µg/mL (≈ 0.172 µM) | 0.06 µg/mL (≈ 0.172 µM) | 0.06 µg/mL (≈ 0.172 µM) | 9 mg/kg | 0.03 µg/mL (≈ 0.0859 µM) | 0.25 µg/mL (≈ 0.716 µM) | 22.1 mg/kg | MIC (Enterobacter cloacae): 0.03 µg/mL (≈ 0.0859 µM); MIC (Escherichia coli [13]): 0.015 µg/mL (≈ 0.0429 µM); MIC (Enterococcus faecalis [11]): 0.25 µg/mL (≈ 0.716 µM); MIC (Klebsiella pneumoniae): 0.03 µg/mL (≈ 0.0859 µM); AUC [9]: 24500 ng·h/mL
CC1(N)CN(c2cc3c(cc2F)c(=O)c(C(=O)O)cn3C2CC2)C1 | -0.1249 | 6.58 | – | 8.55 | – | – | – | – | – | – | – | – | – | – | –
